In data set [1] the test system is Bel-7402. Description: Cell cycle arrest in human Bel7402 cells assessed as accumulation at G2/M phase at 0.5 uM after 48 hrs by propidium iodide staining based flow cytometry (reference value: 56.61%). Format: functional.
The test system of data set [2] is Bel-7402. Briefly: Cell cycle arrest in human Bel7402 cells assessed as accumulation at G2/M phase at 1 uM after 48 hrs by propidium iodide staining based flow cytometry (reference value: 56.61%). Format: functional. In general terms: Flow cytometry measures light scatter and fluorescence of single cells or particles in a stream.
Data set [3] deals with MCF7. Description: Induction of apoptosis in human MCF7 cells after 24 hrs by Annexin-V FITC/propidium iodide staining based flow cytometry. In kind it is functional, cell-based.
The subject of data set [4] is Bel-7402. Briefly: Cell cycle arrest in human Bel7402 cells assessed as accumulation at G1 phase at 1 uM after 48 hrs by propidium iodide staining based flow cytometry (reference value: 34.61%). In kind it is functional.
In data set [5] the test system is MCF7. Description: Induction of apoptosis in human MCF7 cells assessed as late apoptotic cells at 0.125 uM after 24 hrs by Annexin-V FITC/propidium iodide staining based flow cytometry (reference value: 0.255%). Format: functional.
Data set [6] deals with MCF7. Description: Induction of apoptosis in human MCF7 cells assessed as late apoptotic cells at 1 uM after 24 hrs by Annexin-V FITC/propidium iodide staining based flow cytometry (reference value: 0.255%). Format: functional.
Data set [7] has as its system MCF7. Briefly: Induction of ROS generation in human MCF7 cells at 1 uM after 36 hrs by DCF-DA staining based flow cytometry (reference value: 3.77%). Format: functional. The gist of the method:
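MCF-7 cells exposed to 0–1 μM compound for 36 h, with DMSO as control; one arm pre-incubated with 2.5 mM NAC. Cells then loaded with DCF-DA at 37 °C for 15 min, harvested and resuspended in PBS. Fraction of DCF-positive cells measured by flow cytometry at Ex 480/Em 525 nm.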

Data set [8] has as its system Bel-7402. Briefly: Cell cycle arrest in human Bel7402 cells assessed as accumulation at G1 phase at 4 uM after 48 hrs by propidium iodide staining based flow cytometry (reference value: 34.61%). In kind it is functional.
Data set [9] deals with Bel-7402. Briefly: Cell cycle arrest in human Bel7402 cells assessed as accumulation at S phase at 1 uM after 48 hrs by propidium iodide staining based flow cytometry (reference value: 8.78%). Format: functional.
The test system of data set [10] is Mus musculus. Briefly: Toxicity in Balb/c nude mouse xenografted with human MCF7 cells assessed as morphological changes in spleen at 20 mg/kg/day, iv for 4 weeks by hematoxylin and eosin staining based microscopic method. In kind it is organism-based. Conditions: in vivo, 672 h. The gist of the method:
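Male BALB/c nude mice aged six weeks received 1 × 10^6 MCF-7 cells subcutaneously in the right flank. After 7 d they were randomized and dosed 20 mg/kg iv once daily in 10% DMF/2% poloxamer/88% saline; saline control. Heart, liver, spleen, lung and kidney were fixed in 4% paraformaldehyde, paraffin-embedded, sectioned at 5 μm, H&E stained and examined microscopically.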
(A xenograft is tissue or cells of one species grown in another, often human tumour cells in immunodeficient mice.)

The nature of data set [11]: Antiproliferative activity against human KB/CP4 cells after 48 hrs by MTT assay. In kind it is functional, cell-based. The conditions noted are these: KB/CP4, 48 h. The gist of the method: (§1)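 Colorimetric MTT assay. KB-3-1, NCI-H460 and Bel-7404 cells were seeded at 4000 cells/well; resistant KB/CP4, NCI-H460/MX20 and Bel-7404/CP20 were seeded at 7000 cells/well. Cells were pre-incubated 24 h at 37 °C, 5% CO2, then exposed to a compound concentration series for 48 h with DMSO ≤0.25%. Absorbance read at 570 nm. Quadruplicate wells, three repeats; means ± SD.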
For orientation: Tetrazolium dyes change colour on reduction, which living cells bring about.

Data set [12] concerns MCF7. Description: Cell cycle arrest in human MCF7 cells assessed as accumulation at G2/M phase at 0.25 uM after 48 hrs by propidium iodide staining based flow cytometry (reference value: 13.05%). Format: functional. The gist of the method: (§2)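 MCF-7 cells, 5 × 10^4 per well, seeded overnight, then exposed to 0.125–1 μM compound, or DMSO, for 48 h. Ethanol-fixed (70%, −20 °C, 12 h) and stained with PI/RNase at 37 °C for 30 min. Phase distribution determined by flow cytometry.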

In data set [13] the test system is MCF7. Briefly: Cell cycle arrest in human MCF7 cells assessed as accumulation at G2/M phase at 1 uM after 48 hrs by propidium iodide staining based flow cytometry (reference value: 13.05%). Format: functional. The gist of the method: as §2
Data set [14] has as its system Mus musculus. Description: Hepatotoxicity in Balb/c nude mouse xenografted with human MCF7 cells assessed as morphological changes in liver at 20 mg/kg/day, iv for 4 weeks by hematoxylin and eosin staining based microscopic method. Format: toxicity, organism-based. The conditions noted are these: in vivo, 672 h. The gist of the method: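 Male BALB/c nude mice (6 weeks old) carrying subcutaneous MCF-7 xenografts (1 × 10^6 cells). Dosed iv 20 mg/kg daily for 28 days in 10% DMF/2% poloxamer/88% saline; six mice per group. Organs then fixed in 4% paraformaldehyde, paraffin-embedded, cut at 5 μm, stained with Harris hematoxylin and eosin-phloxine, and examined by light microscopy.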

Data set [15] concerns MCF7. Briefly: Downregulation of CyclinB protein expression in human MCF7 cells after 48 hrs by Western blot method. Format: functional, cell-based. The gist of the method: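 MCF-7 cells exposed to 0–1 μM compound for 48 h, then lysed on ice. Lysate (20 μg protein) run on 8–12% SDS-PAGE and transferred to PVDF. Probed overnight at 4 °C with primary antibodies, then fluorescent secondaries. Band densities normalized to β-actin. Mean ± SD of three independent experiments.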

The subject of a further data set is NCI-H460. Briefly: Antiproliferative activity against human NCI-H460 cells after 48 hrs by MTT assay. Format: functional, cell-based. Conditions: NCI-H460, 48 h. The gist of the method:
as §1

For data set [16], the system named is MCF7. Description: Induction of apoptosis in human MCF7 cells assessed as increase in Bad protein expression at 0.5 to 1 uM after 48 hrs by Western blot method. Format: functional, cell-based. The gist of the method:
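MCF-7 cells were treated at 0, 0.125, 0.25, 0.5 or 1 μM for 48 h, washed in ice-cold PBS and lysed on ice for 20 min. Lysates were spun at 13,000 g, 4 °C. 20 μg protein was run on SDS-PAGE and blotted to PVDF, probed overnight at 4 °C with primary antibodies, then with fluorescent secondary antibodies. Band density was expressed relative to β-actin; three independent experiments.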

Drawing on ChEMBL document CHEMBL3997810, “A Novel Potent Anticancer Compound Optimized from a Natural Oridonin Scaffold Induces Apoptosis and Cell Cycle Arrest through the Mitochondrial Pathway” (J Med Chem, 2017), this text covers Activity and IC50 for one molecule.

Calls of active or inactive are those of the source. No cut-off for these calls is given here.

The IC50 is the concentration that inhibits the measured activity by half. A higher IC50 goes with a need for much substance. Take `C=C1C(=O)[C@]23[C@H](OC(=O)/C=C/c4ccccc4)[C@H]1CC[C@H]2[C@]12C=CCC(C)(C)[C@H]1[C@H](O)[C@]3(O)OC2`: the Activity in the data set on Bel-7402 [1] was 57.83%; with Bel-7402 [2] it was 59.37%; in the data set on MCF7 [3], “Dose-dependent effect”; with Bel-7402 [4] it was 32.12%; with MCF7 [5], 9.32%; in the data set on MCF7 [6] it was 45.2%. Moreover, the Activity in the data set on MCF7 [7] is 24.31%; with Bel-7402 [8], 27.44%; in the data set on Bel-7402 [9] it was 8.51%; in the data set with Mus musculus [10], “Non-Toxic”; in the data set with MCF7 [12] it was 16.73%; in the data set on MCF7 [13] it was 34.23%. The values for the Activity entry with Mus musculus [14] and in the data set with MCF7 [15] were “Non-Toxic” and “Dose-dependent effect”, respectively. Besides, the IC50 in data set [11] was determined as 1560 nM; in the data set on NCI-H460, 2620 nM. Besides, the outcome in the data set on MCF7 [16] was Active.
